# Where “and” joins values, the source holds several entries; their conditions need not be identical. Equal entries are not always repeated.
# Legend:
# [1] = test system: dolastatin-induced tubulin rings; experiment: Stacking of dolastatin-induced tubulin rings by TAT; conditions: Figures S3D, S3E
# [2] = test system: microtubules and tubulin; experiment: Acetylation activity of TAT mutants with microtubules and tubulin; format: biochemical; conditions: Figure 2C
# [3] = test system: microtubules; experiment: Activity of bead-coupled biotinylated TAT with microtubules; format: biochemical; conditions: 1 µm streptavidin beads; Figure 6A
# Procedure, shortened: (§1)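 Biotinylated TAT was either immobilized on 1 µm diameter streptavidin beads or left free in solution. Each form was reacted with tubulin or with microtubules. Activity was normalized to the free enzyme. About 15% unpolymerized tubulin was present in the microtubule reactions.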
# [4] = test system: tubulin; experiment: Activity of bead-coupled biotinylated TAT with tubulin; format: biochemical; conditions: 1 µm streptavidin beads; Figure 6A
# Procedure, shortened: as §1
# [5] = test system: S. cerevisiae microtubules; experiment: Single-molecule TIRF of TAT-GFP on S. cerevisiae microtubules; format: binding, Saccharomyces cerevisiae; conditions: purified S. cerevisiae microtubules and engineered with human C-terminal tails
# [6] = test system: microtubules; format: biochemical; conditions: for Effect on microtubule acetylation by TAT: saturating concentration of MAP
# [7] = test system: microtubules; experiment: Single-molecule TIRF of TAT-GFP scanning on microtubules; format: binding; conditions: for Effect on TAT-GFP microtubule scanning: saturating concentration of MAP
# [8] = test system: unpolymerized tubulin; experiment: TAT-tubulin complex formation by analytical ultracentrifugation; format: binding; conditions: TAT concentrations as high as 40 µM
# [9] = target: microtubules; experiment: TAT binding to microtubules in sedimentation assays; conditions: read-out: Kd for microtubules, Figure S3B and C
# [10] = test system: tubulin polymers; experiment: TAT activity with tubulin polymers of diverse geometries; format: biochemical; conditions: Figure 3A, N≥3
# Procedure, shortened: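 Microtubule substrate was stabilized with 20 µM taxol. Negative-stain EM confirmed dolastatin-10 rings, Zn sheets and microtubules under the reaction conditions. Values are means ± S.E.M. (N≥3), compared by t-test.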
# [11] = test system: TAT; conditions: ref Friedmann et al., 2012; cited from earlier work
# [12] = test system: tubulin; experiment: Tubulin acetylation assay; format: biochemical
# [13] = test system: microtubules; experiment: Microtubule acetylation assay; format: biochemical; conditions: bulk measurements
# [14] = test system: microtubules; experiment: Immunofluorescence of acetylation distribution on microtubules; format: biochemical; conditions: taxol stabilized microtubules; antibody specific for acetylated tubulin; Figure 4
# Procedure, shortened: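 Recombinant TAT acetylated taxol-stabilized microtubules in vitro. Excess enzyme was used at a 10:1 TAT:tubulin molar ratio and sampled over a time course. Marks were detected by immunofluorescence. Line-scans were taken along microtubules in the acetylated-tubulin channel. End analysis at 15 s averaged 25 line-scans from the tip to 5 µm inward.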
molecule,measurement,setting,value
F105A TAT mutant: F105A TAT mutant defective in acetylation (protein) MEFPFDVDALFPERITVLDQHLRPPARRPGTTTPARVDLQQQIMTIIDELGKASAKAQNLSAPITSASRMQSNRHVVYILKDSSARPAGKGAIIGFIKVGYKKLAVLDDREAHNEVEPLCILDFYIHESVQRHGHGRELFQYMLQKERVEPHQLAIDRPSQKLLKFLNKHYNLETTVPQVNNFVIFEGFFAHQHRPPAPSLRATRHSRAAAVDPTPAAPARKLPPKRAEGDIKPYSSSDREFLKVAVEPPWPLNRAPRRATPPAHPPPRSSSLGNSPERGPLRPFVPEQELLRSLRLCPPHPTARLLLAADPGGSPAQRRRTRGTPPGLVAQSCCYSRHGGVNSSSPNTGNQDSKQGEQETKNRSASEEQALSQDGSGEKPMHTAPPQAPAPPAQSWTVGGDILNARFIRNLQERRSTRPW,Stacking of dolastatin-induced tubulin rings,[1],impaired in stack formation
same,Effect of mutation on TAT activity,[2]; N≥3,defective in acetylation
same,Effect of mutation on TAT activity,"[2]; N≥3, listed as Phe105",severely impairs enzyme activity with both tubulin and microtubules
"bead-coupled TAT: C-terminally biotinylated TAT construct coupled to streptavidin beads 1 µm in diameter (protein, UniProt Q5SQI0 1-421, looked up, C-terminal biotin, streptavidin beads) Alpha-tubulin …: MEFPFDVDALFPERITVLDQHLRPPARRPGTTTPARVDLQQQIMTIIDELGKASAKAQNLSAPITSASRMQSNRHVVYILKDSSARPAGKGAIIGFIKVGYKKLFVLDDREAHNEVEPLCILDFYIHESVQRHGHGRELFQYMLQKERVEPHQLAIDRPSQKLLKFLNKHYNLETTVPQVNNFVIFEGFFAHQHRPPAPSLRATRHSRAAAVDPTPAAPARKLPPKRAEGDIKPYSSSDREFLKVAVEPPWPLNRAPRRATPPAHPPPRSSSLGNSPERGPLRPFVPEQELLRSLRLCPPHPTARLLLAADPGGSPAQRRRTRGTPPGLVAQSCCYSRHGGVNSSSPNTGNQDSKQGEQETKNRSASEEQALSQDGSGEKPMHTAPPQAPAPPAQSWTVGGDILNARFIRNLQERRSTRPW",Reduction of activity with microtubules on bead coupling,[3],~89%
same,Activity with tubulin when bead-coupled,[4],retained activity with tubulin
"TAT-GFP: purified TAT-GFP for single-molecule TIRF microscopy (protein, left off: GFP, end not stated, kept) MEFPFDVDALFPERITVLDQHLRPPARRPGTTTPARVDLQQQIMTIIDELGKASAKAQNLSAPITSASRMQSNRHVVYILKDSSARPAGKGAIIGFIKVGYKKLFVLDDREAHNEVEPLCILDFYIHESVQRHGHGRELFQYMLQKERVEPHQLAIDRPSQKLLKFLNKHYNLETTVPQVNNFVIFEGFFAHQHRPPAPSLRATRHSRAAAVDPTPAAPARKLPPKRAEGDIKPYSSSDREFLKVAVEPPWPLNRAPRRATPPAHPPPRSSSLGNSPERGPLRPFVPEQELLRSLRLCPPHPTARLLLAADPGGSPAQRRRTRGTPPGLVAQSCCYSRHGGVNSSSPNTGNQDSKQGEQETKNRSASEEQALSQDGSGEKPMHTAPPQAPAPPAQSWTVGGDILNARFIRNLQERRSTRPW",Scanning on S. cerevisiae microtubules,[5],do not observe TAT-GFP scanning
same,Activity of GFP fusion vs untagged protein,[6]; Figure S5,comparable to that of the untagged protein
same,"Interaction time (τ), doublecortin",[7]; microtubules with saturating doublecortin,1.4 s
same,1D diffusion coefficient on microtubules,"[7]; undecorated microtubules, MSD fit, 100 ms frames, mean, legend: fit",0.27 µm^2/s and 0.27 ± 0.01 µm^2/s
same,Scan starting position,"[7]; undecorated microtubules, N=163, Figure 5D","randomly distributed on the microtubule, showing no bias for ends"
same,Interaction time (τ) on microtubules,"[7]; undecorated microtubules, exponential fit corrected for photobleaching, N=269",1.5 s and 1.5 ± 0.3 s
doublecortin: microtubule binding protein covering the fenestration at the vertices between four tubulin dimers (protein) MELDFGHFDERDKTSRNMRGSRMNGLPSPTHSAHCSFYRTRTLQALSNEKKAKKVRFYRNGDRYFKGIVYAVSSDRFRSFDALLADLTRSLSDNINLPQGVRYIYTIDGSRKIGSMDELEEGESYVCSSDNFFKKVEYTKNVNPNWSVNVKTSANMKAPQSLASSNSAQARENKDFVRPKLVTIIRSGVKPRKAVRVLLNKKTAHSFEQVLTDITEAIKLETGVVKKLYTLDGKQVTCLHDFFGDDDVFIACGPEKFRYAQDDFSLDENECRVMKGNPSATAGPKASPTPQKTSAKSPGPMRRSKSPADSGNDQDANGTSSSQLSTPKSKQSPISTPTSPGSLRKHKDLYLPLSLDDSDSLGDSM,Effect on microtubule acetylation by TAT,[6]; Figure 5F,no effect
same,Effect on TAT-GFP microtubule scanning,[7]; Figure 5F,no effect
"TAT: Homo sapiens TAT (1–196) expressed in Escherichia coli as a GST-fusion (protein, left off: GST, end not stated, state not stated) MEFPFDVDALFPERITVLDQHLRPPARRPGTTTPARVDLQQQIMTIIDELGKASAKAQNLSAPITSASRMQSNRHVVYILKDSSARPAGKGAIIGFIKVGYKKLFVLDDREAHNEVEPLCILDFYIHESVQRHGHGRELFQYMLQKERVEPHQLAIDRPSQKLLKFLNKHYNLETTVPQVNNFVIFEGFFAHQHRP",Stable complex formation with unpolymerized tubulin,[8],undetectable
same,Stacking of dolastatin-induced tubulin rings,[1],promotes stacking of dolastatin-induced tubulin rings in a dose-dependent manner
same,Kd,[9],~44 µM
same,Acetylation of unmodified microtubules vs brain microtubules,[6]; Figures S5G and S5H,as effectively as brain microtubules
same,Microtubule acetylation after removal of C-terminal tails,"[6]; subtilisin microtubules, Figure 5F",unaffected by removal of the C-terminal tails
same,"Total microtubule length scanned, subtilisin-treated vs untreated microtubules","[7]; 50 microtubules, Figure 5F",covers the same total microtubule length
same,"Interaction time (τ), labeled spastin","[7]; microtubules coated with DyLight 550 labeled spastin, ATPγS",1.5 s
same,Average microtubule length scanned,"[7]; undecorated microtubules, Figure S5B",2.9 µm
same,Maximum scan excursion,"[7]; undecorated microtubules, excursions up to, Figure S5B",up to 10.4 µm
same,TAT activity with microtubules vs unpolymerized tubulin,[10],largest activity enhancement over unpolymerized tubulin is seen with microtubules
same,Km,[11],~32 µM
same,Catalytic rate with tubulin,[12],0.4 h⁻¹
same,Acetylation rate with microtubules,[13],~1.6 h⁻¹
same,Distribution of acetylation along microtubule,[14],acetylates along the entire microtubule without a preference for ends
kinesin: motor domain of kinesin-5 (protein) MASQPNSSAKKKEEKGKNIQVVVRCRPFNLAERKASAHSIVECDPVRKEVSVRTGGLADKSSRKTYTFDMVFGASTKQIDVYRSVVCPILDEVIMGYNCTIFAYGQTGTGKTFTMEGERSPNEEYTWEEDPLAGIIPRTLHQIFEKLTDNGTEFSVKVSLLEIYNEELFDLLNPSSDVSERLQMFDDPRNKRGVIIKGLEEITVHNKDEVYQILEKGAAKRTTAATLMNAYSSRSHSVFSVTIHMKETTIDGEELVKIGKLNLVDLAGSENIGRSGAVDKRAREAGNINQSLLTLGRVITALVERTPHVPYRESKLTRILQDSLGGRTRTSIIATISPASLNLEETLSTLEYAHRAKNILNKPEVNQKLTKKALIKEYTEEIERLKRDLAAAREKNGVYISEENFRVMSGKLTVQEEQIVELIEKIGAVEEELNRVTELFMDNKNELDQCKSDLQNKTQELETTQKHLQETKLQLVKEEYITSALESTEEKLHDAASKLLNTVEETTKDVSGLHSKLDRKKAVDQHNAEAQDIFGKNLNSLFNNMEELIKDGSSKQKAMLEVHKTLFGNLLSSSVSALDTITTVALGSLTSIPENVSTHVSQIFNMILKEQSLAAESKTVLQELINVLKTDLLSSLEMILSPTVVSILKINSQLKHIFKTSLTVADKIEDQKKELDGFLSILCNNLHELQENTICSLVESQKQCGNLTEDLKTIKQTHSQELCKLMNLWTERFCALEEKCENIQKPLSSVQENIQQKSKDIVNKMTFHSQKFCADSDGFSQELRNFNQEGTKLVEESVKHSDKLNGNLEKISQETEQRCESLNTRTVYFSEQWVSSLNEREQELHNLLEVVSQCCEASSSDITEKSDGRKAAHEKQHNIFLDQMTIDEDKLIAQNLELNETIKIGLTKLNCFLEQDLKLDIPTGTTPQRKSYLYPSTLVRTEPREHLLDQLKRKQPELLMMLNCSENNKEETIPDVDVEEAVLGQYTEEPLSQEPSVDAGVDCSSIGGVPFFQHKKSHGKDKENRGINTLERSKVEETTEHLVTKSRLPLRAQINL,Effect on microtubule acetylation by TAT,[6]; Figure 5F,no effect
same,Effect on TAT-GFP microtubule scanning,[7]; Figure 5F,no effect

# — article PMC4726456 (Cell, 2014)
